Assay [1] has as its system HEK293T. As to the kind of experiment: Metal chelating activity assessed as inhibition of human DMT1 expressed in HEK293T cells by measuring inhibition of radiolabeled 55Fe2+ uptake at 10 uM preincubated with compound for 5 mins followed by incubation with Fe2+ and radiolabeled 55Fe2+ for 15 mins at extracellular pH of 5.5 by scintillation counting analysis. The format is cell-based. To be noted: time 20.0 min. In outline:
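HEK293T cells were seeded 30,000/well and transiently transfected with DsRED-hDMT1 by Lipofectamine 24 h later; assays ran the next day. After a wash in uptake solution, cells got a 5 min compound preincubation, then 15 min RT uptake in pH 5.5 uptake solution with 100 μM ascorbate, Fe²⁺ and ⁵⁵Fe²⁺ (0.5 μCi/mL). An ice-cold pH 7.5 wash followed, then scintillation counting, with cpm converted to influx rates.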

Assay [2] is described as follows: Metal chelating activity assessed as compound-Fe2+ complex formation by measuring precipitation at 10 uM incubated with radilolabeled-55Fe2+ for 15 mins in aqueous buffer of pH 7.4 by scintillation counting analysis.
A short description of assay [3]: Metal chelating activity assessed as compound-Fe2+ complex formation by measuring precipitation at 10 uM incubated with radilolabeled-55Fe2+ for 15 mins in aqueous buffer of pH 7.4 by scintillation counting analysis. A digest of the protocol: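 Uptake solution (pH 7.4) with 1 μM Fe2+, 100 μM ascorbic acid, 0.5 μCi/mL 55Fe2+ and 10 μM compound, incubated 15 min at RT in polypropylene tubes. Aliquots taken in quadruplicate for scintillation counting of remaining 55Fe2+.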

The test system of assay [4] is HEK293T. As to the kind of experiment: Metal chelating activity assessed as inhibition of human ZIP8 expressed in HEK293T cells by measuring inhibition of radiolabeled 55Fe2+ uptake at 10 uM preincubated with compound for 5 mins followed by incubation with Fe2+ and radiolabeled 55Fe2+ for 15 mins at extracellular pH of 7.4 by scintillation counting analysis. The format is cell-based. To be noted: time 20.0 min. In outline: (§1)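 HEK293T cells were seeded 30,000/well and transiently transfected with DsRED-hZIP8 by Lipofectamine 24 h later; assays ran the next day. Cells got a 5 min compound preincubation, then 15 min RT uptake with 100 μM ascorbate, Fe²⁺ and ⁵⁵Fe²⁺ (0.5 μCi/mL). An ice-cold wash followed, then scintillation counting, with counts converted to influx rates.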

Assay [5] in a line: Metal chelating activity assessed as compound-Fe2+ complex formation at 20 uM preincubated with Fe2+ for 5 mins followed by calcein challenge in aqueous buffer of pH 5.5 and measured after 5 mins by calcein quenching assay. To be noted: time 10.0 min.
The target in assay [6] is T1, Natural resistance-associated macrophage protein 2 (Homo sapiens, UniProt P49281).
T1 sequence (P49281 whole entry): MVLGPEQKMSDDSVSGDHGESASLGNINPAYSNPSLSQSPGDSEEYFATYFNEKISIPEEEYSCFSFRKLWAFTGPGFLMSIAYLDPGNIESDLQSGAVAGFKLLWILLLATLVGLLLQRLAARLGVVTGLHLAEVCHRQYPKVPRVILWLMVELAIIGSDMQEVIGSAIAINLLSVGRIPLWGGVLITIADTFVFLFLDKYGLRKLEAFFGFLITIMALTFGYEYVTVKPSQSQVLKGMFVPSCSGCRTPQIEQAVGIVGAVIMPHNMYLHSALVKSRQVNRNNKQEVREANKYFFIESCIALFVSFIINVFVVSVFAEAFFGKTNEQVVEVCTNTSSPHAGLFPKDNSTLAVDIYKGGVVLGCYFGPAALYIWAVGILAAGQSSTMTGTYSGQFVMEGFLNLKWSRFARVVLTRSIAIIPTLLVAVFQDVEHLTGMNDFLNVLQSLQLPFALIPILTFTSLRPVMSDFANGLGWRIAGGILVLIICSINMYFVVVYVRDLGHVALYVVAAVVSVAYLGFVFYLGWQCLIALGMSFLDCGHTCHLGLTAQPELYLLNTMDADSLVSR
Kind of assay: Inhibition of human DMT1 expressed in HEK293 cells assessed as inhibition of radiolabeled 55Fe2+ uptake incubated for 1 hr by microplate scintillation counting analysis. The format is cell-based. To be noted: in the assay text read “incubated for 15 mins” for “incubated for 1 hr”. A digest of the protocol:
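HEK293 cells stably expressing DsRED-hDMT1 were cultured in DMEM with 10% FBS, 10 mM HEPES and 1 mM Na-pyruvate, and seeded 50,000/well 24 h ahead. Cells got a 5 min compound preincubation, then 15 min RT uptake at pH 5.5 with 100 μM ascorbate, Fe²⁺ and ⁵⁵Fe²⁺ (0.5 μCi/mL). After an ice-cold pH 7.5 wash, cells sat 1 h in scintillant. Counts were converted to influx rates and fitted with a 4-parameter sigmoid for IC50.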

Assay [7] in a line: Metal chelating activity assessed as compound-Cd2+ complex formation by UV-Vis titration based analysis.
A short description of assay [8]: Metal chelating activity assessed as compound-Fe2+ complex formation by UV-Vis titration based analysis.
The nature of assay [9]: Metal chelating activity assessed as compound-Cd2+ complex formation at ratio of 2:1 at 0.4 mM in aqueous buffer of pH 7.4 by isothermal titration calorimetry. A digest of the protocol: (§2)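 Cadmium chloride titrated into 0.4 mM compound (from 10 mM DMSO stock) at 25 °C, stirring 750 rpm. Buffer was 20 mM HEPES/150 mM NaCl pH 7.5 or 20 mM MES/150 mM NaCl pH 5.5. First injection 0.4 μL, then 2 μL every 150 s. Buffer/DMSO control titrations run. Fit to a one-set-of-sites model, with fitting errors on KD.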

Assay [10] addresses T1, Natural resistance-associated macrophage protein 2. Kind of assay: Inhibition of human DMT1 expressed in Xenopus oocytes assessed as inhibition of channel currents at -50 mV holding potential by two-electrode voltage clamp assay. The format is cell-based. To be noted: oocyte. A digest of the protocol:
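Xenopus oocytes were injected with 20 ng hDMT1 cRNA and used 3–5 days later. Holding current at Vh −50 mV was recorded, low-pass filtered at 500 Hz and digitized at 5 kHz.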
(Two-electrode voltage clamp holds a large cell at a set potential and records current.)

Assay [11] in a line: Metal chelating activity assessed as compound-Cd2+ complex formation by measuring precipitation at 0.4 mM in aqueous buffer of pH 5.5 by isothermal titration calorimetry. In outline: as §2
In general terms: Isothermal titration calorimetry measures the heat released or taken up as one component is titrated into another.

A short description of assay [12]: Metal chelating activity assessed as inhibition of human ZIP8 expressed in HEK293T cells by measuring inhibition of radiolabeled 55Fe2+ uptake preincubated with compound for 5 mins followed by incubation with Fe2+ and radiolabeled 55Fe2+ for 15 mins at extracellular pH of 7.4 by scintillation counting analysis. The format is cell-based. To be noted: HEK-293T. A digest of the protocol:
as §1

The target in assay [13] is T2, Natural resistance-associated macrophage protein 2 (Homo sapiens) (UniProt P49281).
T2 sequence (whole entry): T1 sequence (P49281 whole entry)
As to the kind of experiment: Inhibition of human DMT1 expressed in HEK293T cells by measuring inhibition of radiolabeled 55Fe2+ uptake at 10 uM preincubated with compound for 5 mins followed by incubation with Fe2+ and radiolabeled 55Fe2+ for 15 mins at extracellular pH of 5.5 by scintillation counting analysis. To be noted: time 20.0 min. The format is cell-based. In outline: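 HEK293T cells seeded at 30,000/well 48 h ahead and transiently transfected 24 h later with DsRED-hDMT1. After wash in uptake buffer, 5 min preincubation with compound, then 15 min at RT in pH 5.5 uptake solution with 100 μM ascorbic acid, Fe2+ and 55Fe2+ (0.5 μCi/mL). Ice-cold pH 7.5 wash, scintillation counting, cpm converted to influx rate.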

Assay [14] has as its target T2, Natural resistance-associated macrophage protein 2 (Homo sapiens). Kind of assay: Inhibition of human DMT1 expressed in Xenopus laevis oocytes assessed as reduction in radiolabeled 55Fe2+ uptake at 10 uM preincubated for 5 mins followed by incubation with Fe2+ and radiolabeled 55Fe2+ and measured after 10 mins by scintillation counting method relative to control. To be noted: Oocyte, time 15.0 min. The format is cell-based. A digest of the protocol: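 Xenopus oocytes injected with 20 ng hDMT1 cRNA, tested 3-5 days later, 10-15 oocytes per condition. 5 min RT in pH 5.5 transport medium with 10 μM compound, then 10 min with compound, 100 μM ascorbate, 1 μM Fe2+ and 0.5 μCi/mL 55Fe2+. Ice-cold rinse with 250 μM Fe2+, SDS solubilization, scintillation counting. Compound-free and non-injected oocytes run in parallel.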

The structures appear in SMILES notation. Calls of active or inactive are those of the source. The calls are words filed in the database; no cut-off is given here.

One may read the inhibition as the relative decrease from the control value, in per cent. Take `Cc1cc(=O)[nH]c(-n2[nH]c(C)c(Cc3ccccc3)c2=O)n1`: the inhibition in assay [1] is less than 20%.
With `Cc1nn(-c2ccccn2)c(O)c1C(=O)Nc1cccc(C(F)(F)F)c1`, the result in [2], in assay [3], in [1], in assay [4] and in assay [5] was Active.
For the compound `Cc1cc(C)nc(-n2nc(C)cc2C)n1`, the inhibition in assay [1] is less than 20%.
Same read-out and setting: under `CCOC(=O)c1cnc(-n2[nH]c(C)cc2=O)[nH]c1=O` stands less than 20%; under `Cc1cc(=O)[nH]c(-n2nc3c(c2C)CNCC3)n1`, less than 20%.
In general, IC50 refers to the concentration needed to halve the response being measured. As for `N=C(N)SCc1cccc(CSC(=N)N)c1`, the IC50 in assay [6] stood at 7 µM.
Take `Cc1cc(=O)[nH]c(-n2nc(-c3ccccc3)cc2C)n1`: the inhibition in assay [1] was less than 20%.
Same read-out and setting: under `CCc1cc(=O)[nH]c(-n2[nH]c(C)cc2=O)n1` stands less than 20%.
Regarding `Cc1cc(=O)[nH]c(-n2nc3c(c2C)CCCC3)n1`, the result in assay [3], in assay [1], in assay [9], in assay [4], in assay [5] and in [11] was Active. Also, the result in [7] and in assay [8] was inactive. The IC50 result in assay [10] was “Not Active”; in assay [12], 1.4 µM.
Take `Cc1cc(=O)[nH]c(-n2[nH]c(C)c(C(=O)Nc3cccc(C(F)(F)F)c3)c2=O)n1`: the inhibition in [1] is less than 20%.
Same read-out and setting: under `Cc1cc(=O)[nH]c(-n2nc(C)c(-c3ccccc3)c2C)n1` stands less than 20%; under `Cc1cc(=O)[nH]c(-n2nc(C)c(Cc3ccccc3)c2C)n1`, less than 20%; under `Cc1cc(=O)[nH]c(-n2nc3c(c2C)COCC3)n1`, less than 20%.
On the same count and under the same terms, under `Cc1cc(=O)[nH]c(-n2nc(C(C)(C)C)cc2C)n1` stands less than 20%; under `CCc1cc(=O)n(-c2nc(C)cc(=O)[nH]2)[nH]1`, less than 20%.
Consider `N=C(N)SCc1cccc2c1oc1c(CSC(=N)N)cccc12`, for which the inhibition result in assay [13] is “Active”. Further, the result in assay [3] and in [4] was inactive. In addition, the inhibition in assay [14] is 100%.
As to `Cc1cc(O)nc(-n2nc(C)cc2C)n1`, the result in assay [3] and in [5] was inactive. The outcome in [1] and in [4] was Active.
For `Cc1cc(=O)[nH]c(-n2nc3c(c2C)CCC3)n1`, the inhibition in assay [1] is less than 20%.

The record behind these values is ChEMBL document CHEMBL4699420, “Pyrazolyl-pyrimidones inhibit the function of human solute carrier protein SLC11A2 (hDMT1) by metal chelation” (RSC Med Chem, 2020).
